Experimental data taken from ChEMBL document CHEMBL5715946 (Chem Biol, 2010).
Activity calls are given as the source filed them. No cut-off for these calls is given here.

Assays:
[1] = test system: Antioxidant response element; experiment: Induction of rat ARE activity expressed in MIF-stimulated rat H9c2 cells assessed as increase in ARE luciferase activity at 1 uM measured after 24 hrs by steady-glo luciferase Assay; type: cell-based
Outline: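 H9c2 cells transiently transfected with pGL3-ARE-Luc (rat GST Ya ARE) or mutant-ARE control plasmid, then treated with rMIF with or without 1 μM compound for 24 hr. Luciferase by Steady-Glo; mean ± SD, n = 4.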

[2] = Upregulation of UDP glucuronosyltransferase, exon 1 gene expression in serum-deprived neonatal Wistar rat cardiomyocyte at 0.37 uM incubated for 21 hrs by microarray analysis relative to control; type: functional, Cardiac muscle cell
Outline: (§1)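 Primary neonatal rat cardiomyocytes cultured with or without 0.37 μM compound in serum-free medium for 21 hr. Total RNA profiled on the rat genome U34A GeneChip array (about 7000 known genes).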

[3] = Upregulation of NAD(P)H: quinone reductase gene expression in serum-deprived neonatal Wistar rat cardiomyocyte at 0.37 uM incubated for 21 hrs by microarray analysis relative to control; type: functional, Cardiac muscle cell; outline: as §1
[4] = target: Macrophage migration inhibitory factor (Rattus norvegicus) (UniProt P30904); experiment: Induction of MIF-stimulated ARE activity in rat H9c2 cells assessed as increase in GST Ya expression at 3 uM incubated for 24 hrs by RT-qPCR analysis; type: cell-based
Sequence of Macrophage migration inhibitory factor (Rattus norvegicus) (P30904 2-115 limits assumed): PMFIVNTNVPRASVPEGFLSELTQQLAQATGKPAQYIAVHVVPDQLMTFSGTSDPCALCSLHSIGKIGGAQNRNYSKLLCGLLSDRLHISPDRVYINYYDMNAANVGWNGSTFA

[5] = Reduction in MIF expression in MIF siRNA transfected rat H9c2 cell culture medium at 3 uM measured after 24 hrs ELISA relative to control; type: functional; parameters: scale not given: the % may be the effect or the level left
Outline: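 H9c2 cells transfected with 100 nM rat MIF siRNA or negative-control siRNA using Oligofectamine in Opti-MEM, then treated with 3 μM compound for 24 hr. MIF mRNA by real-time qPCR; MIF protein in cell lysate and medium by ELISA. Mean ± SD, n = 3.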

[6] = target: T1, Glutathione S-transferase alpha-1 (Rattus norvegicus) (UniProt P00502); experiment: Binding affinity to rat N-terminal 6His-tagged truncated GST Ya expressed in Escherichia coli BL21 (DE3) at 400 nM incubated for 6 hrs using labelled compound by scintillation proximity assay
T1 sequence (whole entry): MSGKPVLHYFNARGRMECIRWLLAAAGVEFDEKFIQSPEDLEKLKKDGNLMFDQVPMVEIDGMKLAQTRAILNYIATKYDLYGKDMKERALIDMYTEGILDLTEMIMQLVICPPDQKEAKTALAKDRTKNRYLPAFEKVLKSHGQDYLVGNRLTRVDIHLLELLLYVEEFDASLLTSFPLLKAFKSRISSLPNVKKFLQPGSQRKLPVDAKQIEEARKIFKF
Outline: (§2)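 Scintillation proximity assay: 6His-tagged protein (hMIF, rat GST Ya or rat VILIP3) captured on copper His-tag SPA beads with [3H]-BTZO-1; emitted light counted on a microplate scintillation counter. Mean of n = 2.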

[7] = target: Macrophage migration inhibitory factor (Rattus norvegicus, UniProt P30904); experiment: Inhibition of recombinant rat MIF expressed in Escherichia coli BL21 (DE3) assessed as reduction in tautomerase activity using L-dopachrome carboxy-methyl ester as substrate by spectrophotometry
Sequence of Macrophage migration inhibitory factor (Rattus norvegicus, UniProt P30904) (P30904 2-115 limits assumed): as the sequence (P30904 2-115 limits assumed) above
Outline: (§3)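 Purified recombinant rat MIF tautomerase assayed with purified L-dopachrome carboxy-methyl ester as substrate in pH 6.0 buffer; rate taken over the initial 30 s. Mean ± SD, n = 4.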

[8] = Upregulation of heme oxygenase-1 gene expression in serum-deprived neonatal Wistar rat cardiomyocyte at 0.37 uM incubated for 21 hrs by microarray analysis relative to control; type: functional, Cardiac muscle cell
Outline: (§4)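 Primary neonatal rat cardiomyocytes, isolated by proteinase digestion with preplating to deplete nonmyocytes, cultured in serum-free medium with or without 0.37 μM compound for 21 hr. Total RNA was recovered and global expression profiled on an Affymetrix GeneChip rat genome U34A array (about 7000 known genes). Change is relative to untreated cells.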

[9] = target: T2, Macrophage migration inhibitory factor (Homo sapiens, UniProt P14174); experiment: Binding affinity to BTZO-12 sensor chip immobilized human MIF expressed in Escherichia coli BL21 (DE3) by SPR analysis
T2 sequence (P14174 whole entry): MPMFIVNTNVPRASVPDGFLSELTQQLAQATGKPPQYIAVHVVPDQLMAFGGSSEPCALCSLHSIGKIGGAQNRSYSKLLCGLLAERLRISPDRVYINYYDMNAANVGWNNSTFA
Outline: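 Sensor chip carrying immobilized BTZO-12; MIF (wild type or point mutants) passed over it and specific binding monitored by surface plasmon resonance.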

[10] = species on record: Rattus norvegicus; experiment: Binding affinity to rat 6His-tagged VILIP3 expressed in Escherichia coli BL21 (DE3) at 400 nM incubated for 6 hrs using labelled compound by scintillation proximity assay; outline: as §2
[11] = test system: Cardiac muscle cell; experiment: Cytoprotective activity against DOX-induced neonatal Wistar rat cardiomyocyte death assessed as increase in cell viability at 4.6 to 370 nM preincubated for 3 hrs followed by DOX addition and measured after 18 hrs by WST-8 assay; type: functional, cell-based; details: dose 4.6-370 nM, time 21.0 hrs
Outline: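 Neonatal rat cardiomyocytes, isolated by proteinase digestion and preplating, pretreated with samples for 3 hr in serum-free medium, then exposed to 200 nM doxorubicin for 18 hr. Viability by WST-8. Mean ± SD, n = 6.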

[12] = target: Macrophage migration inhibitory factor (Rattus norvegicus) (UniProt P30904); experiment: Binding affinity to BTZO-12 sensor chip immobilized recombinant rat MIF expressed in Escherichia coli BL21 (DE3) at pH 7.3 by SPR analysis
Outline: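 SPR on a BTZO-12-type sensor chip with purified recombinant rat MIF, binding compared at pH 6.0 and pH 7.3.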

[13] = test system: Antioxidant response element; experiment: Induction of ARE activity in serum-deprived neonatal Wistar rat cardiomyocytes assessed as increase in GST Ya mRNA level up to 3 uM measured after 24 hrs by RT-qPCR analysis; type: cell-based; details: Cardiomyocyte
Outline: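 Neonatal rat cardiomyocytes exposed to samples or vehicle in M-199 with 1% penicillin-streptomycin, no serum, for 24 hr. GST Ya and HO-1 mRNA measured by real-time qPCR (mean ± SD, n = 3); protein by western blot with β-actin as control.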

[14] = test system: Antioxidant response element; experiment: Induction of ARE-mediated GST Ya mRNA expression in MIF siRNA transfected rat H9c2 cells at 3 uM measured after 24 hrs in presence of rat MIF by RT-qPCR analysis; type: cell-based
Outline: (§5)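 H9c2 cells transfected with MIF siRNA or control siRNA (100 nM, Oligofectamine), then treated with 3 μM compound with or without 0.8 μM rMIF for 24 hr. GST Ya and HO-1 mRNA by real-time qPCR; mean ± SD, n = 3. MIF effect on drug efficacy tested by Aspin-Welch test.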

[15] = test system: Antioxidant response element; experiment: Induction of ARE-mediated GST Ya mRNA expression in MIF siRNA transfected rat H9c2 cells at 3 uM measured after 24 hrs by RT-qPCR analysis; type: cell-based; outline: as §5
[16] = target: Macrophage migration inhibitory factor (Rattus norvegicus) (UniProt P30904); experiment: Inhibition of recombinant rat MIF expressed in Escherichia coli BL21 (DE3) assessed as reduction in tautomerase activity at 3.75 to 30 uM using L-dopachrome carboxy-methyl ester as substrate by spectrophotometry; details: dose 3.75-30 µM; outline: as §3
[17] = Upregulation of gamma-glutamylcysteine synthetase gene expression in serum-deprived neonatal Wistar rat cardiomyocyte at 0.37 uM incubated for 21 hrs by microarray analysis relative to control; type: functional, Cardiac muscle cell; outline: as §4
[18] = Upregulation of glutathione S-transferase Y(b) subunit gene expression in serum-deprived neonatal Wistar rat cardiomyocyte at 0.37 uM incubated for 21 hrs by microarray analysis relative to control; type: functional, Cardiac muscle cell; outline: as §4

Q: With `O=c1nc(-c2ccccn2)sc2ccccc12` [BTZO-1] as the compound, how does the Activity [1] read?
A: Active

Q: And the “fold change (FC)” value [2]?
A: 5

Q: What about the “fold change (FC)” value [3] of the same compound?
A: 9.4

Q: And the Activity [4]?
A: Active

Q: And the Activity [5]?
A: ~75%

Q: And the Activity [6]?
A: inactive

Q: What about the IC50 [7] of the same compound?
A: > 30000 nM

Q: And the “fold change (FC)” value [8]?
A: 2

Q: What about the Kd [9] of the same compound?
A: 88 nM

Q: And the Activity [10]?
A: inactive

Q: And the Activity [11]?
A: Active

Q: What about the Activity [12] of the same compound?
A: Active

Q: What about the Activity [13] of the same compound?
A: Active

Q: And the Activity [14]?
A: Active

Q: And the Activity [15]?
A: inactive

Q: And the inhibition [16]?
A: Active

Q: And the “fold change (FC)” value [17]?
A: 2.4

Q: What about the “fold change (FC)” value [18] of the same compound?
A: 2.5
